EC50 data for 93 compounds are collected here from PubChem BioAssay AID809 (SRMLSC, 2007).

Active and inactive are the calls of the source.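 How the source made its calls: active means EC50 for reversing nicotinamide-shortened yeast lifespan at or below a set limit; inactive means EC50 above that limit.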 A value given as a limit tells only on which side of the number the result lay.

The test relates to S. cerevisiae DeaD BB579, nicotinamide rescue growth, OD615 48 h. The test is described as follows: BB579 yeast growth restoration under nicotinamide – S. cerevisiae, yeast lifespan extension project, dose response (AID 809). Summed up:
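System: S. cerevisiae DeaD strain BB579 / Medium: Glucose-containing restrictive synthetic medium (CSMM-D), shifted from galactose / Schedule: 4 h pre-incubation, 48 h exposure at 30 °C / Technique: optical density at 615 nm (absorbance) / Read-out: culture growth as lifespan proxy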
On to `COc1ccc(/C=C(/C(=O)c2ccc(Cl)cc2Cl)n2cncn2)cc1`, for which the EC50 (as a rule, the concentration needed to bring the measured effect to its halfway point) is 8.48 µM.

For the compound `CS(=O)(=O)c1nc(-c2ccccc2)cc(C(F)(F)F)n1`, the EC50 is 3.32 µM.

As to `CCSc1ccccc1C(=O)n1nnc2ccccc21`, the EC50 is 7.79 µM.

Consider `Cc1ccc(/C(O)=C2\C(=O)C(=O)N(c3cc(C)on3)C2c2cccc(Cl)c2)cc1` (stereo not drawn), for which the EC50 is 9.72 µM.

Take `CN(C)/C=C(/C(=O)c1ccc(Cl)cc1Cl)S(=O)(=O)c1ccc(Cl)cc1`: the EC50 is 5.49 µM.

For the compound `O=C(Nc1ccc(Br)cn1)c1cccc(-c2cc3ccccc3oc2=O)c1`, the EC50 is > 10 µM (inactive).

On to `CC1Cc2ccccc2N1C(=O)Cn1cnc2ccccc2c1=O` (stereo not drawn), for which the EC50 was 3.18 µM.

Regarding `CC(=NCCc1c(C)[nH]c2ccc(C)cc12)C1=C(O)CC(c2ccccc2)CC1=O` (stereo not drawn), the EC50 is 7.69 µM.

Take `CN(C)/C=C(/C(=O)c1ccc(Cl)cc1Cl)S(=O)(=O)c1ccccc1`: the EC50 is 5.3 µM.

Take `COc1ccc(C(=O)C(CN2CCOCC2)c2ccccc2)cc1F` (stereo not drawn): the EC50 is 4.62 µM.

As for `O=C(NCc1cccnc1)c1ccc(S(=O)(=O)N2CCCCC2)cc1`, the EC50 was > 10 µM (inactive).

Turning to `C=C(C)CN(CC)C(=O)COc1ccc(S(=O)(=O)Nc2ccc(OC)cc2)cc1`, the EC50 was > 10 µM (inactive).

In the case of `Oc1ccc(Br)cc1C=Nc1ccc2[nH]ncc2c1`, the EC50 was > 10 µM (inactive).

With `CCCCC(=O)Nc1ccc(C(=O)NNC(=S)NC(=O)c2cccs2)cc1`, the EC50 was 8.39 µM.

In the case of `Cc1nonc1NC(=O)CSc1nc(C2CCCCC2)nc2ccccc12`, the EC50 was > 10 µM (inactive).

Consider `Cc1ccc(S(=O)(=O)N[C@@H](Cc2ccccc2)C(=O)CCl)cc1`, for which the EC50 is 5.97 µM.

Turning to `Cc1ccccc1Oc1cc(-n2ncc(Cl)c(Cl)c2=O)ncn1`, the EC50 is > 10 µM (inactive).

In the case of `Cc1n[nH]c(=O)n1-c1cccc(C(F)(F)F)c1`, the EC50 was > 10 µM (inactive).

On to `N#Cc1cc(C(=O)c2cc(F)ccc2O)cn(-c2nccs2)c1=O`, for which the EC50 was > 10 µM (inactive).

On to `Cc1ccc(N/C(C(Cl)=C(Cl)Cl)=C(/Cl)[N+](=O)[O-])c(C)c1`, for which the EC50 is 8.68 µM.

On to `COC(=O)c1sc2ncn(-n3c(C)ccc3C)c(=O)c2c1C`, for which the EC50 is > 10 µM (inactive).

As for `Cc1cc(C)nc(SCc2cc(=O)c(OC(=O)c3ccc(Br)o3)co2)n1`, the EC50 is 3.26 µM.

Take `O=C1CC(c2ccccc2)CC(O)=C1C=NCCN1CCN(C(=O)Cc2ccccc2)CC1` (stereo not drawn): the EC50 is 6.72 µM.

Turning to `Oc1ccc2ccccc2c1C=Nc1ccccc1-c1nc2ccccc2[nH]1`, the EC50 was > 10 µM (inactive).

With `CC(=O)[C@H]1[C@H](c2cccc(Cl)c2)C(C#N)(C#N)[C@@H]2c3ccccc3C=CN21`, the EC50 is 8.71 µM.

Take `COc1ccc(O)c(C(=O)c2cc(C#N)c(=O)n(CC3CCCO3)c2)c1` (stereo not drawn): the half-maximal effective concentration (EC50) was 8.21 µM.

Regarding `CCCCCSc1nc2c(c(=O)[nH]c(=O)n2C)n1C`, the EC50 is > 10 µM (inactive).

For `COc1ccc(CNC(=O)C2CCN(c3nc(OC)nc(OC)n3)CC2)cc1`, the EC50 was > 10 µM (inactive).

For the compound `CC(C)c1nnc(NC(=O)c2c(O)c3cccc4c3n(c2=O)CCC4)s1`, the EC50 is 4.31 µM.

Consider `COc1ccc(N(C(=O)C(C)C)S(=O)(=O)c2ccc(Cl)cc2)cc1`, for which the EC50 was > 10 µM (inactive).

For `Cc1nn(-c2c(Cl)cc(Cl)cc2Cl)c(=O)c2ccccc12`, the EC50 was 6.34 µM.

In the case of `CCOc1ccccc1/C=c1\sc2ncnn2c1=O`, the EC50 is 7.17 µM.

As for `C=CCn1c(-c2ccc(OC)cc2)csc1=Nc1c(C)n(C)n(-c2ccccc2)c1=O`, the EC50 is > 10 µM (inactive).

With `Cc1ccc(NC(=O)C2C(=O)N(C)c3ccccc32)cc1` (stereo not drawn), the EC50 was > 10 µM (inactive).

Turning to `C=CS(=O)(=O)c1ccc(Oc2ccc(S(=O)(=O)C=C)cc2)cc1`, the EC50 is 7.12 µM.

As for `COc1ccc(OC)c(C2C(C(C)=O)=C(O)C(=O)N2Cc2cccnc2)c1` (stereo not drawn), the EC50 was > 10 µM (inactive).

With `O=C(/C=C(\O)c1ccc(Cl)cc1)C(=O)NNC(=O)C(O)(c1ccccc1)c1ccccc1`, the EC50 is 2.75 µM.

Consider `O=C(Nc1cccnc1)c1c(O)c2cccc3c2n(c1=O)CC3`, for which the EC50 was 4.44 µM.

Consider `Cc1cc(C)n2cc(CSc3nnc(N)s3)nc2n1`, for which the EC50 was > 10 µM (inactive).

Consider `COc1cc(OC)cc(-c2nc3ccccc3c(=O)n2OC(=O)c2ccccc2C)c1`, for which the EC50 was > 10 µM (inactive).

Turning to `COc1cc(C(C[N+](=O)[O-])c2c(-c3ccccc3)cc3ccccn23)cc(OC)c1OC` (stereo not drawn), the EC50 is > 10 µM (inactive).

On to `COc1ccccc1N(CN1CCCC1=O)C(=O)c1c(F)cccc1F`, for which the EC50 was > 10 µM (inactive).

On to `CC1=CS(=O)(=O)CC1Sc1nc2ccccc2[nH]1` (stereo not drawn), for which the EC50 was > 10 µM (inactive).

As for `CC(=O)c1c(O)cc2n(c1=O)-c1ccc(Cl)cc1C2(C)C`, the EC50 is 7.34 µM.

For `Cc1cccc(N2C(=O)C(Oc3ccc(Cl)cc3Cl)C2C=O)c1C` (stereo not drawn), the EC50 is 6.52 µM.

For `Cc1ccsc1C(=O)Nc1nnc(-c2ccco2)o1`, the EC50 was 9.27 µM.

As for `COc1ccc(C(=O)C(CN2CCOCC2)c2ccccc2)cc1` (stereo not drawn), the EC50 is 7.11 µM.

For `O=C1OC2(CCCCC2)OC(=O)C1=CNc1nc2ccccc2s1`, the EC50 was > 10 µM (inactive).

As to `CCSc1nnc(NC(=O)C2(C)Cc3ccccc3C(=O)O2)s1` (stereo not drawn), the EC50 was 6.52 µM.

Take `CC1CCCN(c2nc3ccccc3nc2C(C#N)C(=O)OC2CCCCC2)C1` (stereo not drawn): the EC50 is > 10 µM (inactive).

For the compound `CCOC(=O)c1cnc(-c2ccccc2)nc1Oc1ccc(Cl)cc1`, the EC50 is > 10 µM (inactive).

For the compound `CCc1nc(SCC(=O)c2ccc3c(c2)OCCO3)c2ccccc2n1`, the EC50 was > 10 µM (inactive).

For the compound `O=C1c2ccccc2NC(c2cnc3ccccc3n2)N1O` (stereo not drawn), the EC50 was 1.42 µM.

`C[C@]12CC[C@@H](O)C[C@@H]1CC[C@@H]1[C@@H]2CC[C@]2(C)[C@@H](O)CC[C@@H]12`: the EC50 was > 10 µM (inactive).

Consider `NC(=S)N/N=C/c1coc2cc(Cl)ccc2c1=O`, for which the EC50 is 4.87 µM.

As to `CCOC(=O)Cc1csc(NC(=O)c2c(O)c3ccccc3n(CC(C)C)c2=O)n1`, the EC50 was 9.63 µM.

`CCCn1c(C)cc(C(=O)COc2ncnc3sccc23)c1C`: the EC50 was 5.05 µM.

For `Cc1cc(N=Cc2c(O)ccc3ccccc23)no1`, the EC50 was 5.54 µM.

Turning to `CC(C)Cc1nn2c(=O)cc(O)nc2s1`, the EC50 was 8.79 µM.

Turning to `COCCCNC(CC(=O)Nc1ccc(OC)cc1OC)C(=O)O` (stereo not drawn), the EC50 was > 10 µM (inactive).

With `Oc1ccc2ccccc2c1/C=N/c1nccs1`, the EC50 was 6.59 µM.

Regarding `CC[n+]1c(/C=C2\C=C(C)CC(C)(C)C2)sc2ccccc21`, the EC50 is > 10 µM (inactive).

As for `CCOc1ccc2nc(NCCNC(=O)Nc3ccccc3)c(C#N)cc2c1`, the EC50 was > 10 µM (inactive).

As for `O=C(CCl)N1c2ccccc2OCC1c1ccccc1` (stereo not drawn), the EC50 is 9.75 µM.

With `CCOc1cc(Br)c(Br)c(C=Nc2ccc(NC(C)=O)cc2)c1O`, the EC50 is 5.03 µM.

Consider `Nn1c(-c2ccccn2)nnc1-c1ccccn1`, for which the EC50 was > 10 µM (inactive).

Regarding `CC(c1ccccc1)N1CCn2c(nc3cc(NC(=O)c4cccs4)ccc32)C1` (stereo not drawn), the EC50 is 7.15 µM.

For the compound `Cc1cc(NS(=O)(=O)c2ccc(CC(C)C)cc2)no1`, the EC50 is 6.25 µM.

Consider `CCCCOC(=O)CSc1nc2c(c(=O)[nH]c(=O)n2C)n1C/C=C(\C)Cl`, for which the EC50 is > 10 µM (inactive).

Turning to `CC1CCCCN1C(=S)Nc1ccc2nc3n(c(=O)c2c1)CCCCC3` (stereo not drawn), the EC50 was 8.72 µM.

For `COC(=O)c1sc(S(=O)(=O)Nc2ccc(Br)cc2)c(C(=O)OC)c1C`, the EC50 was > 10 µM (inactive).

Consider `CCOC(=O)CCS(=O)(=O)c1nc(-c2ccccc2)cc(C(F)(F)F)n1`, for which the EC50 is 1.13 µM.

Take `Cc1ccc(CNc2nc3ccccc3s2)s1`: the EC50 is > 10 µM (inactive).

Take `c1ccc(-c2cc(N3CCOCC3)nc3ccccc23)cc1`: the EC50 was > 10 µM (inactive).

As for `O=C(/C=C/c1ccccc1)Nc1ncn[nH]1`, the EC50 is > 10 µM (inactive).

`CCn1ccc(C(=O)Nc2ccc(S(=O)(=O)Nc3ccccc3OC)cc2)n1`: the EC50 is > 10 µM (inactive).

With `CCN1C(=O)C(=Cc2ccc(C)s2)C(=O)N(CC)C1=S`, the EC50 was 3.74 µM.

As for `COC(=O)C1=C(C(=O)OC)SC(=C2C(=S)C(C)(C)N(C(=O)C(C)C)c3ccccc32)S1`, the EC50 is > 10 µM (inactive).

Take `Cc1c(O)c(S(=O)c2ccccc2)c(=O)n(-c2ccccc2)c1-c1ccccc1` (stereo not drawn): the EC50 is 4.32 µM.

On to `O=c1cc(O)c2c(=O)n(-c3ccccc3)c3c(c2o1)CCCCCC3`, for which the EC50 is > 10 µM (inactive).

For `CC1(C)Oc2ccccc2OC1(O)c1ccc2ccccc2n1` (stereo not drawn), the EC50 was > 10 µM (inactive).

In the case of `O=[N+]([O-])c1cc2oc3c(c2c(C=NCc2ccncc2)c1O)CCCC3`, the EC50 is 1.2 µM.

Turning to `O=C1Nc2cc(Cl)c(Cl)cc2N(O)N1c1cc(Cl)cc(Cl)c1`, the EC50 is > 10 µM (inactive).

As to `O=S(=O)(CCSc1ccccn1)c1nc2ccccc2s1`, the EC50 was 5.84 µM.

In the case of `CCCCNC(=O)/C(C#N)=C/c1cccnc1`, the EC50 was 9.27 µM.

On to `CCCCN(CCCC)c1ccc(C(=O)c2ccccc2C(=O)O)c(O)c1`, for which the EC50 was 6.81 µM.

`Oc1ccc(NCc2ccccc2OCc2ccccc2F)cc1`: the EC50 is > 10 µM (inactive).

For `COc1cc(/C=C/C(=O)c2c(O)cc(C)oc2=O)cc(OC)c1O`, the EC50 is > 10 µM (inactive).

Turning to `O=C1c2ccccc2-c2onc3c(Oc4ccccc4)cc(O)c1c23`, the EC50 was 6.05 µM.

Turning to `COc1ccc(CNC(=O)c2c(O)c3cccc4c3n(c2=O)CCC4)cc1`, the EC50 was > 10 µM (inactive).

Turning to `CCCCCC(=O)N1CCN(CCN=CC2=C(O)CC(c3ccc(OC)c(OC)c3)CC2=O)CC1` (stereo not drawn), the EC50 is > 10 µM (inactive).

As to `Nc1cccc2c1C(=O)N(C(=O)c1ccc(Cl)c(S(=O)(=O)N3CCCCCC3)c1)C2=O`, the EC50 was 7.66 µM.

Turning to `O=C(Nc1cccc(Cl)c1)c1ccc2c(=O)n3c(nc2c1)CCCCC3`, the EC50 is 6.59 µM.
